# Measured values as given in PMC4176373 (Nucleic Acids Research, 2014).
# Key:
# [1] = target: mouse eIF4E(28–217) (Mus musculus, UniProt P63073); settings: 50 mM HEPES/KOH (pH 7.2), 100 mM KCl, 20°C; cited from earlier work
# [2] = test system: human immature dendritic cells (hiDCs); test: Luciferase expression from 5′-capped mRNAs in dendritic cells; type: cell-based; settings: luciferase mRNA capped with the analog, electroporated into hiDCs
# How it was run: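 Luciferase mRNA made by T7 in vitro transcription with the cap dinucleotide added co-transcriptionally; plasmid DNA digested and RNA purified. Capped mRNA electroporated into human immature dendritic cells. Luciferase activity read at 2, 4, 8, 24, 48 and 72 h, in duplicate, and normalised to cell number. Time of maximal expression derived by spline interpolation of the time course.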
# [3] = target: T1, hDcpS (Homo sapiens, UniProt Q96C86); settings: pH 7.6, 20°C; cited from earlier work
# T1 sequence (Q96C86 1-337): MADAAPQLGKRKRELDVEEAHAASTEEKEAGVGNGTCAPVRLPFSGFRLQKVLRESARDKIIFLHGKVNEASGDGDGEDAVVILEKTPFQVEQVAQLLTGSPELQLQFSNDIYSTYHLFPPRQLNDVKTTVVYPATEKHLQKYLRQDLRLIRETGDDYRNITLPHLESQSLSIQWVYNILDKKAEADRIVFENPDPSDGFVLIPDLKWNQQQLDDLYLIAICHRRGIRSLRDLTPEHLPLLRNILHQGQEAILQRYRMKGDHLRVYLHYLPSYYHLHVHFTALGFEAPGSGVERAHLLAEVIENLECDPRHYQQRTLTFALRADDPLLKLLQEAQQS
# [4] = target: T2, CeDcpS (Caenorhabditis elegans, UniProt G5EFS4); settings: pH 7.6, 20°C; cited from earlier work
# T2 sequence (G5EFS4 1-311): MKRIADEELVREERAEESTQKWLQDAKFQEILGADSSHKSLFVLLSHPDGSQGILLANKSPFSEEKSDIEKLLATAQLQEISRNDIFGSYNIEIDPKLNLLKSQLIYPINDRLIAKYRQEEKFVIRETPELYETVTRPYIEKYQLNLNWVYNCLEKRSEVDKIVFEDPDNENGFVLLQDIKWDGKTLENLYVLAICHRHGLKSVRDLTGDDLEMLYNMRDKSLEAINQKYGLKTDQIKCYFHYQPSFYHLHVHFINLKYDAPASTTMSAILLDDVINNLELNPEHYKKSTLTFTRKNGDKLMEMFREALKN
# [5] = target: T2, CeDcpS; test: HPLC-based assay of DcpS-mediated hydrolysis, Assay 2; type: biochemical; settings: DcpS 200 nM, cap analog 15 μM, pH 7.6, 20 °C
# How it was run: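 Substrate at 15 µM sits 10 min at 20°C in 50 mM Tris HCl, 200 mM KCl, 0.5 mM EDTA, 1 mM DTT (final pH 7.6) before enzyme is added to 0.2 μM. Aliquots are heat-stopped at 97°C for 2.5 min at 10 and 90 min. Analysis is RP HPLC (methanol 0–30% in 0.1 M KH₂PO₄), reading A260 and fluorescence (ex 280/em 337 nm). Output is x = % substrate hydrolysed, with the substrate peak multiplied by 1.1. CeDcpS was E. coli-expressed and Ni-NTA-purified.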
# [6] = Stacking measurements; type: physicochemical; settings: 0.1 M phosphate buffer, pH 5.2, 20°C; from fluorescence intensity of 7-methylguanosine; mean ± SD
# How it was run: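 Dinucleotide fluorescence intensity compared with m⁷GMP (7-methylguanosine fluorophore) in phosphate buffer, pH 5.2, at 20 °C. Stacked fraction calculated as (F_m7GMP − F_cap)/F_m7GMP, since stacking partially quenches 7-methylguanosine fluorescence. Values given as mean ± SD.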
# [7] = target: T1, hDcpS; test: HPLC-based assay of DcpS-mediated hydrolysis, Assay 2; type: biochemical; settings: DcpS 200 nM, cap analog 15 μM, pH 7.6, 20 °C
# mouse eIF4E(28–217), sequence (P63073 28-217): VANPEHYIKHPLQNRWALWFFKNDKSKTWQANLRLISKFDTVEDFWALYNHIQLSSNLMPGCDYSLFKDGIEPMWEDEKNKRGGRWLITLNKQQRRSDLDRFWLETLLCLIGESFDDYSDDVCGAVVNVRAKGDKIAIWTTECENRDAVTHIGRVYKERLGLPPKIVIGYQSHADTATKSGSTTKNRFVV
Structure (SMILES),KAS (equilibrium association constant) for eIF4E [1] [µM⁻¹],KAS for hDcpS [3],KAS for CeDcpS [4],other results
"CO[C@@H]1[C@H](O)[C@@H](COP(=O)(O)OP(=O)([O-])OP(=O)(O)OC[C@H]2O[C@@H](n3cnc4c(=O)[nH]c(N)nc43)[C@H](O)[C@@H]2O)O[C@H]1n1c[n+](C)c2c(O)nc(N)nc21 [m2^7,2′-OGpppG]",10.8 ± 0.3,,,
"CO[C@H]1[C@@H](O)[C@H]([n+]2cn(C)c3c(=O)[nH]c(N)nc32)O[C@@H]1COP(=O)([O-])OP(=O)(O)OP(=O)(O)OC[C@H]1O[C@@H](n2cnc3c(=O)[nH]c(N)nc32)[C@H](O)[C@@H]1O [m2^7,3′-OGpppG]",,,,"Time of max. (time point of maximal protein expression, functional RNA stability) [2]: 11.45 ± 0.07 h"
"C[n+]1cn([C@@H]2O[C@H](COP(=O)(O)OP(=O)(O)O)[C@@H](O)[C@H]2O)c2nc(N)[nH]c(=O)c21 [m^7GDP, 7-methylguanosine diphosphate]",,114 ± 8^b μM^−1,97 ± 12^c μM^−1,
C[n+]1cn([C@@H]2O[C@H](COP(=O)(O)CP(=O)(O)OP(=O)(O)OC[C@H]3O[C@@H](n4cnc5c(=O)[nH]c(N)nc54)[C@H](O)[C@@H]3O)[C@@H](O)[C@H]2O)c2nc(N)[nH]c(=O)c21 [m^7GpCH2ppG],,234 ± 14^e μM^−1,8.6 ± 0.4^c μM^−1,
C[n+]1cn([C@@H]2O[C@H](COP(=O)([O-])NP(=O)(O)OP(=O)(O)OC[C@H]3O[C@@H](n4cnc5c(=O)[nH]c(N)nc54)[C@H](O)[C@@H]3O)[C@@H](O)[C@H]2O)c2nc(N)[nH]c(=O)c21.N.N [m^7GpNHppG],,218 ± 24^d μM^−1,66 ± 9^c μM^−1,
C[n+]1cn([C@@H]2O[C@H](COP(=O)(O)OP(O)(=S)OP(=O)(O)OC[C@H]3O[C@@H](n4cnc5c(=O)[nH]c(N)nc54)[C@H](O)[C@@H]3O)[C@@H](O)[C@H]2O)c2nc(N)[nH]c(=O)c21 (some centres unmarked) [m^7GppSpG D1],45.0 ± 1.1,,,"Percent of cleavage, x (%) CeDcpS 10 min ([5]; reaction time 10 min): 100%; Percent of cleavage, x (%) CeDcpS 90 min ([5]; reaction time 90 min): 100%; % of stacked conformation [6]: 61.8 ± 0.7%; Percent of cleavage, x (%) hDcpS 10 min ([7]; reaction time 10 min): 100%; Percent of cleavage, x (%) hDcpS 90 min ([7]; reaction time 90 min): 100%"
C[n+]1cn(C2OC(COP(=O)(O)OP(O)(=S)OP(=O)(O)OCC3OC(n4cnc5c(=O)[nH]c(N)nc54)C(O)C3O)C(O)C2O)c2nc(N)[nH]c(=O)c21 (centres unmarked) [m^7GppSpG D2],23.0 ± 0.4,,,% of stacked conformation [6]: 60.8 ± 0.2%
C[n+]1cn([C@@H]2O[C@H](COP(=O)(O)OP(=O)(O)OP(=O)(O)OC[C@H]3O[C@@H](n4c[n+](C)c5c(=O)[nH]c(N)nc54)[C@H](O)[C@@H]3O)[C@@H](O)[C@H]2O)c2nc(N)[nH]c(=O)c21 [m^7Gpppm^7G],5.0 ± 0.2,,,
